SMILES strings stand for the structures. Converted amounts (≈) assume the structure as drawn. A value given as a limit tells only on which side of the number the result lay.

One experiment has as its system Enterococcus faecalis. Briefly: Antibacterial activity against Vancomycin resistant Enterococcus faecalis MB51 after 24 hrs by microdilution assay. The note with it: MB51, 24 h. It is filed as functional. An outline of the steps:
(§1)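 Broth microdilution MIC, run as in an earlier cited report. Strains are clinical isolates identified by standard methods and MALDI-TOF; E. faecalis MB19 and MB51 are Ligurian seawater isolates. Highest concentration tested was 128 μg/mL. MICs are given in μg/mL and μM, with oxacillin and vancomycin as reference antibiotics.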
For the molecule `COc1cc2oc(-c3ccc(O)cc3)cc(=O)c2c(O)c1OC` [CIRSIMARITIN], the minimum inhibitory concentration (MIC) was found to be 407 µM (≈ 128 µg/mL).

For another experiment, the system named is Enterococcus faecium. In words: Antibacterial activity against Enterococcus faecium MB3 after 24 hrs by microdilution assay. The note with it: MB3, 24 h. The experiment is classed as functional. The method in brief:
(§2)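 Broth microdilution MIC against clinical or seawater-isolated strains (identified by standard procedures and MALDI-TOF), with compound solutions and testing as in earlier work. MIC reported in μg/mL and μM.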
`COc1cc2oc(-c3ccc(O)cc3)cc(=O)c2c(O)c1OC` [CIRSIMARITIN] registered a minimal inhibitory concentration (MIC) of 204 µM (≈ 64.1 µg/mL).

The next experiment deals with Enterococcus gallinarum. Briefly: Antibacterial activity against Vancomycin resistant Enterococcus gallinarum MB111 after 24 hrs by microdilution assay. The experiment is classed as functional. The note with it: MB111, 24 h. An outline of the steps: as §1
In the case of `COc1cc2oc(-c3ccc(O)cc3)cc(=O)c2c(O)c1OC` [CIRSIMARITIN], the MIC was 102 µM (≈ 32.1 µg/mL).

The next experiment has as its system Staphylococcus capitis. In words: Antibacterial activity against Methicillin-resistant Staphylococcus capitis MB71 after 24 hrs by microdilution assay. The experiment is classed as functional. The note with it: MB71, 24 h. The method in brief: as §1
`COc1cc2oc(-c3ccc(O)cc3)cc(=O)c2c(O)c1OC` [CIRSIMARITIN] returned an MIC of 407 µM (≈ 128 µg/mL).

The subject of the next experiment is Staphylococcus aureus. In words: Antibacterial activity against Methicillin-resistant Staphylococcus aureus MB188 after 24 hrs by microdilution assay. It is filed as functional. The note with it: MB188, 24 h. An outline of the steps:
as §1
In turn, `COc1cc2oc(-c3ccc(O)cc3)cc(=O)c2c(O)c1OC` [CIRSIMARITIN] gave a minimum inhibitory concentration (MIC) above 128 µg/mL.

The next experiment has as its system Enterococcus avium. Briefly: Antibacterial activity against Enterococcus avium MB119 after 24 hrs by microdilution assay. It is filed as functional. The note with it: MB119, 24 h. An outline of the steps: as §2
`COc1cc2oc(-c3ccc(O)cc3)cc(=O)c2c(O)c1OC` [CIRSIMARITIN] returned an MIC of 204 µM (≈ 64.1 µg/mL).

The next experiment has as its system Staphylococcus hominis. In words: Antibacterial activity against Methicillin-resistant Staphylococcus hominis MB124 after 24 hrs by microdilution assay. It is filed as functional. The note with it: MB124, 24 h. The method in brief:
as §1
Take `COc1cc2oc(-c3ccc(O)cc3)cc(=O)c2c(O)c1OC` [CIRSIMARITIN]: the MIC is above 128 µg/mL.

In a further experiment the test system is Enterococcus casseliflavus. Briefly: Antibacterial activity against Vancomycin resistant Enterococcus casseliflavus MB159 after 24 hrs by microdilution assay. The note with it: MB159, 24 h. It is filed as functional. The method in brief:
as §1
In turn, `COc1cc2oc(-c3ccc(O)cc3)cc(=O)c2c(O)c1OC` [CIRSIMARITIN] yielded an MIC of 407 µM (≈ 128 µg/mL).

The test system of another experiment is Enterococcus faecalis. In words: Antibacterial activity against Vancomycin resistant Enterococcus faecalis MB1 after 24 hrs by microdilution assay. It is filed as functional. The note with it: MB1, 24 h. The method in brief: as §1
Turning to `COc1cc2oc(-c3ccc(O)cc3)cc(=O)c2c(O)c1OC` [CIRSIMARITIN], the MIC came out at 204 µM (≈ 64.1 µg/mL).

Another experiment has as its system Staphylococcus haemolyticus. In words: Antibacterial activity against Methicillin-resistant Staphylococcus haemolyticus MB115 after 24 hrs by microdilution assay. The note with it: MB115, 24 h. The experiment is classed as functional. An outline of the steps:
as §1
`COc1cc2oc(-c3ccc(O)cc3)cc(=O)c2c(O)c1OC` [CIRSIMARITIN] registered a minimal inhibitory concentration (MIC) above 128 µg/mL.

The next experiment concerns Enterococcus durans. In words: Antibacterial activity against Enterococcus durans MB113 after 24 hrs by microdilution assay. The experiment is classed as functional. The note with it: MB113, 24 h. The method in brief: as §2
`COc1cc2oc(-c3ccc(O)cc3)cc(=O)c2c(O)c1OC` [CIRSIMARITIN] showed an MIC of 407 µM (≈ 128 µg/mL).

The test system of another experiment is Staphylococcus epidermidis. In words: Antibacterial activity against Methicillin-resistant Staphylococcus epidermidis MB169 after 24 hrs by microdilution assay. The note with it: MB169, 24 h. The experiment is classed as functional. An outline of the steps: as §1
On to `COc1cc2oc(-c3ccc(O)cc3)cc(=O)c2c(O)c1OC` [CIRSIMARITIN], for which the MIC is above 128 µg/mL.

Another experiment deals with Enterococcus faecalis. In words: Antibacterial activity against Vancomycin resistant Enterococcus faecalis MB19 after 24 hrs by microdilution assay. The experiment is classed as functional. The note with it: MB19, 24 h. The method in brief: as §1
Regarding `COc1cc2oc(-c3ccc(O)cc3)cc(=O)c2c(O)c1OC` [CIRSIMARITIN], inhibition of growth (MIC) required 407 µM (≈ 128 µg/mL).

In a further experiment the test system is Enterococcus faecium. Briefly: Antibacterial activity against Enterococcus faecium MB2 after 24 hrs by microdilution assay. The experiment is classed as functional. The note with it: MB2, 24 h. The method in brief: as §2
On to `COc1cc2oc(-c3ccc(O)cc3)cc(=O)c2c(O)c1OC` [CIRSIMARITIN], for which the minimal inhibitory concentration (MIC) is 407 µM (≈ 128 µg/mL).

The next experiment deals with Staphylococcus epidermidis. Briefly: Antibacterial activity against Methicillin-resistant Staphylococcus epidermidis MB165 after 24 hrs by microdilution assay. It is filed as functional. The note with it: MB165, 24 h. The method in brief: as §1
In the case of `COc1cc2oc(-c3ccc(O)cc3)cc(=O)c2c(O)c1OC` [CIRSIMARITIN], the MIC is above 128 µg/mL.

The subject of another experiment is Staphylococcus saprophyticus. In words: Antibacterial activity against Staphylococcus saprophyticus MB41 after 24 hrs by microdilution assay. The note with it: MB41, 24 h. It is filed as functional. An outline of the steps: as §2
As for `COc1cc2oc(-c3ccc(O)cc3)cc(=O)c2c(O)c1OC` [CIRSIMARITIN], the MIC is above 128 µg/mL.

Another experiment concerns Staphylococcus simulans. In words: Antibacterial activity against Staphylococcus simulans MB94 after 24 hrs by microdilution assay. The experiment is classed as functional. The note with it: MB94, 24 h. An outline of the steps: as §2
With `COc1cc2oc(-c3ccc(O)cc3)cc(=O)c2c(O)c1OC` [CIRSIMARITIN], the MIC is above 128 µg/mL.

Another experiment relates to Enterococcus faecium. Briefly: Antibacterial activity against Enterococcus faecium MB152 after 24 hrs by microdilution assay. The experiment is classed as functional. The note with it: MB152, 24 h. The method in brief: as §2
`COc1cc2oc(-c3ccc(O)cc3)cc(=O)c2c(O)c1OC` [CIRSIMARITIN] registered a minimum inhibitory concentration (MIC) of 407 µM (≈ 128 µg/mL).

A further experiment concerns Staphylococcus warneri. Briefly: Antibacterial activity against Methicillin-resistant Staphylococcus warneri MB74 after 24 hrs by microdilution assay. The experiment is classed as functional. The note with it: MB74, 24 h. The method in brief:
as §1
Regarding `COc1cc2oc(-c3ccc(O)cc3)cc(=O)c2c(O)c1OC` [CIRSIMARITIN], the minimum inhibitory concentration (MIC) is above 128 µg/mL.

The subject of the next experiment is Staphylococcus lugdunensis. In words: Antibacterial activity against Staphylococcus lugdunensis MB96 after 24 hrs by microdilution assay. The experiment is classed as functional. The note with it: MB96, 24 h. The method in brief:
as §2
Molecule `COc1cc2oc(-c3ccc(O)cc3)cc(=O)c2c(O)c1OC` [CIRSIMARITIN] returned a minimal inhibitory concentration (MIC) of 407 µM (≈ 128 µg/mL).

For another experiment, the system named is Staphylococcus aureus. Briefly: Antibacterial activity against Methicillin-resistant Staphylococcus aureus MB18 after 24 hrs by microdilution assay. It is filed as functional. The note with it: MB18, 24 h. An outline of the steps:
as §1
The molecule `COc1cc2oc(-c3ccc(O)cc3)cc(=O)c2c(O)c1OC` [CIRSIMARITIN] came in with an MIC above 128 µg/mL.

The test system of another experiment is Enterococcus faecalis. In words: Antibacterial activity against Enterococcus faecalis MB76 after 24 hrs by microdilution assay. It is filed as functional. The note with it: MB76, 24 h. An outline of the steps: as §1
In the case of `COc1cc2oc(-c3ccc(O)cc3)cc(=O)c2c(O)c1OC` [CIRSIMARITIN], the MIC amounted to 407 µM (≈ 128 µg/mL).

Source of the values: ChEMBL document CHEMBL4610084, “Antibacterial and ATP Synthesis Modulating Compounds from Salvia tingitana” (2020).
